This note sets out measurements from ChEMBL document CHEMBL5329154, “Novel 1,2,4-oxadiazole compounds as PPAR-α ligand agonists: a new strategy for the design of antitumour compounds” (RSC Med Chem, 2023).

Structures are written as SMILES.

A short description of data set [1]: Cytotoxicity against human WPMY-1 cells assessed as reduction in cell viability incubated for 72 hrs under normoxic condition by SRB assay. In kind it is toxicity, cell-based. Summed up: (§1)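 Cells in DMEM with 2 mM L-glutamine, 10% FBS, penicillin and streptomycin at 37 °C, 5% CO2. Tumour cells (A498, DU-145) kept at hypoxia (1% O2); non-tumour cells (RPTEC, WPMY-1) at normoxia (20–21% O2). Seeded 2 × 10^4 cells/well, grown 12 h, then dosed 72 h at 0.20–100 μM (ten twofold steps, 0.5% DMSO). Fixed in cold 10% TCA, stained with 0.4% SRB, dye solubilised in 10 mM Tris, OD read at 540 nm. CC50 from non-linear regression.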
On the technique in general: Sulforhodamine B stains cellular protein and so reports cell mass.

The next data set deals with DU-145. The data set can be described thus: Cytotoxicity against human DU-145 cells assessed as reduction in cell viability incubated for 72 hrs under hypoxic condition by SRB assay. In kind it is functional. Summed up:
as §1

For the next data set, the system named is A498. The data set can be described thus: Cytotoxicity against human A498 cells assessed as reduction in cell viability incubated for 72 hrs under hypoxic condition by SRB assay. It counts as functional. Summed up: as §1
Data set [2] is described as follows: Cytotoxicity against human RPTEC assessed as reduction in cell viability incubated for 72 hrs under normoxic condition by SRB assay. It counts as toxicity, cell-based. As to conditions: RPTEC cells. Summed up:
as §1

The target of data set [3] is T1, Peroxisome proliferator-activated receptor alpha (Homo sapiens, UniProt Q07869).
T1 sequence (Q07869 whole entry): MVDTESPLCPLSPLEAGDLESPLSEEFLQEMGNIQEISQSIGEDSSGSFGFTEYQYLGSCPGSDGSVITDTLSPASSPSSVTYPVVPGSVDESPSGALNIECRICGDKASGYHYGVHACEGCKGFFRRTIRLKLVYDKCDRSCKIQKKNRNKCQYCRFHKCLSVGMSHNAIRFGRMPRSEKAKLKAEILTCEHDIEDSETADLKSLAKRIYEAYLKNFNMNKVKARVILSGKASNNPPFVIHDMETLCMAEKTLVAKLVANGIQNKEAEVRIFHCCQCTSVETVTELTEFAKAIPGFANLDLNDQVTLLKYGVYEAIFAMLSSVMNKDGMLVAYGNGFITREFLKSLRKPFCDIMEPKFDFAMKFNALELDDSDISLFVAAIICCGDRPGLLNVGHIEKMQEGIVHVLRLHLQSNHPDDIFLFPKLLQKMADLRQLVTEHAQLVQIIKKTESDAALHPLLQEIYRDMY
The data set can be described thus: Agonist activity at GAL4-tagged PPARalpha in human DU-145 cells assessed as transcriptional activation incubated for 72 hrs under hypoxic condition by luciferase assay. It counts as cell-based.

In data set [4] the target is T1, Peroxisome proliferator-activated receptor alpha. The data set can be described thus: Agonist activity at GAL4-tagged PPARalpha in human RPTEC assessed as transcriptional activation incubated for 72 hrs under normoxic condition by luciferase assay. In kind it is cell-based.
Data set [5] shares this target. The data set is described as follows: Agonist activity at GAL4-tagged PPARalpha in human WPMY-1 cells assessed as transcriptional activation incubated for 72 hrs under normoxic condition by luciferase assay. In kind it is cell-based.
The target is the same in data set [6]. The data set is described as follows: Agonist activity at GAL4-tagged PPARalpha in human A498 cells assessed as transcriptional activation incubated for 72 hrs under hypoxic condition by luciferase assay. It counts as cell-based.

Consider `c1cncc(-c2noc(-c3ccoc3)n2)c1`, for which the CC50 (as a rule, the concentration giving 50% cytotoxicity) at 72 h in data set [1] came out at 62.5 µM; in data set [2] it was 54.8 µM. Moreover, the CC50 in the data set on DU-145 came to 1.83 µM; in the data set on A498, 1.52 µM.
In the same order, the values of `C1=CC(c2nc(-c3cccnc3)no2)=CC1` are 78.6 µM, 66.7 µM, 1.63 µM and 1.37 µM.
The like results for `c1cncc(-c2noc(-c3nn[nH]n3)n2)c1` were, in that order, 99.2 µM, 95.2 µM, 7.49 µM and 5.28 µM.
The like results for `C1=C(c2nc(-c3cccnc3)no2)CCC1` were, in that order, 81.3 µM, 68.4 µM, 1.68 µM and 1.39 µM.
Consider `c1cncc(-c2noc(-c3ncon3)n2)c1`, for which the CC50 at 72 h in data set [1] stood at 77.7 µM; in data set [2], 67.5 µM. The CC50 in the data set with DU-145 amounted to 3.43 µM; with A498, 3.76 µM.
In the same order, the values of `CCCCCc1nc(-c2cccnc2)no1` are 92.7 µM, 81.7 µM, 1.93 µM and 1.66 µM.
In the same order, the values of `Cn1cnc(-c2nc(-c3cccnc3)no2)n1` are 94.9 µM, 90.9 µM, 6.82 µM and 4.83 µM.
In the same order, the values of `c1cncc(-c2noc(-c3nnsn3)n2)c1` are 46.7 µM, 38.7 µM, 1.45 µM and 1.21 µM.
For `c1cncc(-c2noc(-c3nnon3)n2)c1`, the half-maximal cytotoxic concentration (CC50) at 72 h in data set [1] amounted to 70.1 µM; in data set [2], 61.2 µM. Moreover, the figures for the CC50 with DU-145 and with A498 were 2.63 µM and 2.64 µM, respectively.
The like results for `c1cncc(-c2noc(-c3cc[nH]c3)n2)c1` were, in that order, 96.9 µM, 92 µM, 3.97 µM and 2.52 µM.
The like results for `c1cncc(-c2noc(-c3nc[nH]n3)n2)c1` were, in that order, 98.1 µM, 93.6 µM, 5.73 µM and 3.91 µM.
The like results for `Cc1cccc(Nc2cc(Cl)nc(CSC(=O)O)n2)c1C` were, in that order, 62.9 µM, 54.1 µM, 3.21 µM and 2.94 µM.
With `c1cncc(-c2noc(C3CCCC3)n2)c1`, the results for the CC50 at 72 h in data set [1] and in data set [2] were 96.4 µM and 84.4 µM, respectively. Besides, the values for the CC50 in the data set on DU-145 and in the data set with A498 were 2.81 µM and 1.79 µM, respectively.
In the same order, the values of `c1cncc(-c2noc(-c3ccsc3)n2)c1` are 71.1 µM, 63.3 µM, 1.57 µM and 1.32 µM.
The like results for `c1cncc(-c2noc(-c3ncsn3)n2)c1` were, in that order, 53.7 µM, 45.5 µM, 2.79 µM and 2.2 µM.
In the same order, the values of `Cn1nnc(-c2nc(-c3cccnc3)no2)n1` are 93.4 µM, 89 µM, 5.14 µM and 3.42 µM.
Turning to `C1=CC(c2nc(-c3cccnc3)no2)CC1` (stereo unspecified), the CC50 at 72 h in data set [1] was 88 µM; in data set [2] it was 74.8 µM. The figures for the CC50 with DU-145 and in the data set on A498 were 1.81 µM and 1.53 µM, respectively. Besides, the EC50 – broadly, the concentration at which the effect is half-maximal – is 1.5 µM in data set [3], 0.21 µM in data set [4], 0.73 µM in data set [5] and 0.47 µM in data set [6].
Take `Cn1ccc(-c2nc(-c3cccnc3)no2)c1`: the CC50 at 72 h in data set [1] stood at 91.8 µM; in data set [2], 87.2 µM. The figures for the CC50 in the data set on DU-145 and in the data set on A498 were 3.46 µM and 2.01 µM, respectively.
